Measurements: ChEMBL document CHEMBL1687796, “Synthesis and spectrum of the neoglycoside ACHN-490” (2010)
In brackets after ≈: the same amount, converted by molar mass.

How the values were obtained:
Staphylococcus aureus [1] = experiment: Antibacterial activity against aminoglycoside-resistant Staphylococcus aureus expressing APH(2'') + AAC(6') by broth microdilution method; format: functional
How it was run: (§1)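 MICs were measured by broth microdilution following CLSI guidance. The strains formed a 25-strain screening panel with diverse aminoglycoside resistance mechanisms. The panel included Gram-negative and S. aureus strains carrying key aminoglycoside-modifying enzymes, strains with altered permeability or efflux, and an armA ribosomal methyltransferase strain.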

Acinetobacter = experiment: Antibacterial activity against aminoglycoside-resistant Acinetobacter spp. expressing APH(3')-6 by broth microdilution method; format: functional
How it was run: (§2)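 Clinical aminoglycoside-resistant isolates were each carrying a single aminoglycoside-modifying enzyme. […] MICs were determined by CLSI broth microdilution.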

Acinetobacter baumannii [2] = experiment: Antibacterial activity against aminoglycoside-susceptible Acinetobacter baumannii by broth microdilution method; format: functional
Acinetobacter baumannii [3] = experiment: Antibacterial activity against Acinetobacter baumannii ATCC 19606 by broth microdilution method; format: functional; details: ATCC 19606 = CIP 70.34 = JCM 6841; how it was run: as §1
[4] = tested on: Acinetobacter calcoaceticus; experiment: Antibacterial activity against aminoglycoside-resistant Acinetobacter calcoaceticus expressing AAC(6')-1 by broth microdilution method; format: functional; how it was run: as §2
Pseudomonas aeruginosa [5] = experiment: Antibacterial activity against Pseudomonas aeruginosa ATCC 27853 by broth microdilution method; format: functional
Pseudomonas aeruginosa [6] = experiment: Antibacterial activity against wild type Pseudomonas aeruginosa expressing efflux pump by broth microdilution method; format: functional
How it was run: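 MIC was determined by CLSI broth microdilution, read in μg/ml. The strain came from a 25-strain screening panel with diverse aminoglycoside resistance mechanisms. The panel included strains with changes in permeability or efflux, key aminoglycoside-modifying enzymes and an armA methyltransferase strain.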

Pseudomonas aeruginosa [7] = experiment: Antibacterial activity against efflux pump deficient Pseudomonas aeruginosa by broth microdilution method; format: functional
Pseudomonas aeruginosa [8] = experiment: Antibacterial activity against Pseudomonas aeruginosa expressing mexXY operon by broth microdilution method; format: functional; how it was run: as §1
Pseudomonas aeruginosa [9] = experiment: Antibacterial activity against Pseudomonas aeruginosa expressing ANT(4')-2 by broth microdilution method; format: functional; how it was run: as §1
Pseudomonas aeruginosa [10] = experiment: Antibacterial activity against Pseudomonas aeruginosa expressing AAC(3)-1 by broth microdilution method; format: functional
Pseudomonas aeruginosa [11] = experiment: Antibacterial activity against Pseudomonas aeruginosa expressing AAC(6')-2 by broth microdilution method; format: functional
Klebsiella pneumoniae = experiment: Antibacterial activity against Klebsiella pneumoniae ATCC 10031 by broth microdilution method; format: functional; how it was run: as §1
Escherichia coli [12] = experiment: Antibacterial activity against Escherichia coli ATCC 25922 by broth microdilution method; format: functional; how it was run: as §1
Escherichia coli [13] = experiment: Antibacterial activity against aminoglycoside-resistant Escherichia coli expressing ANT(2'')-1 by broth microdilution method; format: functional; how it was run: as §2
Escherichia coli [14] = experiment: Antibacterial activity against aminoglycoside-resistant Escherichia coli expressing armA methylase by broth microdilution method; format: functional; how it was run: as §1
Serratia marcescens = experiment: Antibacterial activity against aminoglycoside-resistant Serratia marcescens expressing ANT(2''), AAC(6') by broth microdilution method; format: functional; how it was run: as §1
Staphylococcus aureus [15] = experiment: microbe, parasite or virus in culture
Staphylococcus aureus [16] = experiment: microbe, parasite or virus in culture; details: ATCC 29213
Staphylococcus aureus [17] = experiment: microbe, parasite or virus in culture; remark: listed apart in the source
Escherichia coli [18] = experiment: Antibacterial activity against aminoglycoside-resistant Escherichia coli expressing AAC(3)-2 by broth microdilution method
Escherichia coli [19] = experiment: Antibacterial activity against aminoglycoside-resistant Escherichia coli expressing AAC(6')-1 by broth microdilution method
Escherichia coli [20] = experiment: Antibacterial activity against aminoglycoside-resistant Escherichia coli expressing APH(3')-1b by broth microdilution method
Escherichia coli [21] = experiment: Antibacterial activity against aminoglycoside-resistant Escherichia coli expressing AAC(3)-IVa by broth microdilution method
Providencia stuartii = experiment: Antibacterial activity against aminoglycoside-resistant Providencia stuartii expressing AAC(2')-1 by broth microdilution method

For `CN[C@@H]1[C@@H](O)[C@@H](O[C@@H]2[C@@H](O)[C@H](O[C@H]3OC(CN)=CC[C@H]3N)[C@@H](N)C[C@H]2N)OC[C@]1(C)O` [SISOMICIN], the MIC (Staphylococcus aureus [1]) was > 64 µg/mL, the MIC (Acinetobacter) was 0.5 µg/mL (≈ 1.12 µM) and the MIC (Acinetobacter baumannii [2]) was 0.5 µg/mL (≈ 1.12 µM). For the same compound, the MIC (Acinetobacter baumannii [3]) was 8 µg/mL (≈ 17.9 µM), the MIC [4] was 32 µg/mL (≈ 71.5 µM) and the MIC (Pseudomonas aeruginosa [5]) was 0.5 µg/mL (≈ 1.12 µM). The MIC (Pseudomonas aeruginosa [6]) was 1 µg/mL (≈ 2.23 µM), the MIC (Pseudomonas aeruginosa [7]) was 0.125 µg/mL (≈ 0.279 µM) and the MIC (Pseudomonas aeruginosa [8]) was 1 µg/mL (≈ 2.23 µM). It also gave an MIC (Pseudomonas aeruginosa [9]) of 1 µg/mL (≈ 2.23 µM), an MIC (Pseudomonas aeruginosa [10]) of 32 µg/mL (≈ 71.5 µM) and an MIC (Pseudomonas aeruginosa [11]) of 32 µg/mL (≈ 71.5 µM). It also gave an MIC (Klebsiella pneumoniae) of 0.25 µg/mL (≈ 0.559 µM), an MIC (Escherichia coli [12]) of 0.5 µg/mL (≈ 1.12 µM) and an MIC (Escherichia coli [13]) of 64 µg/mL (≈ 143 µM). The MIC (Escherichia coli [14]) was > 64 µg/mL, the MIC (Serratia marcescens) was 8 µg/mL (≈ 17.9 µM) and the MIC (Staphylococcus aureus [15]) was 0.25 µg/mL (≈ 0.559 µM). For the same compound, the MIC (Staphylococcus aureus [16]) was 0.5 µg/mL (≈ 1.12 µM), the MIC (Staphylococcus aureus [17]) was 1 µg/mL (≈ 2.23 µM) and the MIC (Escherichia coli [18]) was > 64 µg/mL. The MIC (Escherichia coli [19]) was 32 µg/mL (≈ 71.5 µM), the MIC (Escherichia coli [20]) was 0.25 µg/mL (≈ 0.559 µM) and the MIC (Escherichia coli [21]) was 32 µg/mL (≈ 71.5 µM). The MIC (Providencia stuartii) was 64 µg/mL (≈ 143 µM).
